Experimental data as given in article PMC6682041 (ACS Omega, 2019).

Tests used:
[1] = target: T1, electric eel AChE (Electrophorus electricus, UniProt O42275); assay: Cholinesterase enzyme inhibition assay; format: biochemical
In short: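 Electric eel AChE, added as a 0.36 U/mL solution, was preincubated 15 min at room temperature in sodium phosphate buffer (pH 8.0) with test compound dissolved in 10% DMSO. DTNB and […] substrate were then added, with a further 10 min at room temperature. Absorbance was read at 412 nm, in triplicate. % inhibition = (1 − T/C) × 100; IC50 from the log dose–inhibition curve.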

[2] = target: T2, human recombinant β-secretase (BACE1) (Homo sapiens, UniProt P56817); assay: Enzyme kinetics of BACE1 inhibition; format: biochemical; settings: for BACE1 inhibition type: determined by the Lineweaver–Burk plot
T2 sequence (P56817 46-501): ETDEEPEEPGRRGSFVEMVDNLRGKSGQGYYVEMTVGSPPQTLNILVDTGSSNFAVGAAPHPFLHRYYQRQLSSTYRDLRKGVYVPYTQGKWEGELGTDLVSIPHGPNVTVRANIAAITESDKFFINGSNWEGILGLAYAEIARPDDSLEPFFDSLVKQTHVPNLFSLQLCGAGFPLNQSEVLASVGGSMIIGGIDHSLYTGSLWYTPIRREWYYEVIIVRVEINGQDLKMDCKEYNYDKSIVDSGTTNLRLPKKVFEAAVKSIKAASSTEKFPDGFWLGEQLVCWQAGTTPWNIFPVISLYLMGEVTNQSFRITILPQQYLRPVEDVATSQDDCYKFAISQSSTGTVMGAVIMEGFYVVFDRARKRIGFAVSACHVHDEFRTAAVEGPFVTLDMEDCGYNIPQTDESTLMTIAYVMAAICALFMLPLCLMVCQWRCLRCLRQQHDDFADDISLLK
In short: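 FRET kit using human recombinant β-secretase (1.0 U/mL solution) in assay buffer pH 4.5. The test compound (0.625–5 µM) was mixed with substrate at 250, 375 or 750 nM and incubated 60 min at RT in the dark. Fluorescence was read at ex 545/em 585 nm, and inhibition taken from the 0 to 60 min change versus control. Lineweaver–Burk plots gave the mechanism; Dixon plots gave Ki.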

[3] = target: T1, electric eel AChE; assay: Enzyme kinetics of AChE inhibition; format: biochemical; settings: for AChE inhibition type: determined by the Lineweaver–Burk plot
In short: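 Electric eel AChE (0.36 U/mL solution) was preincubated 15 min at RT with the test compound (0.5–10 µM, from 10% DMSO) in sodium phosphate buffer pH 8.0. DTNB and acetylthiocholine (0.1, 0.3, 0.6 […]) were then added, with 10 min at RT and A412 read. Run in triplicate. Inhibition type came from Lineweaver–Burk plots and Ki from Dixon plots.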

[4] = target: human recombinant GSK-3β (Homo sapiens, UniProt P49841); assay: biochemical
human recombinant GSK-3β, sequence (P49841 whole entry): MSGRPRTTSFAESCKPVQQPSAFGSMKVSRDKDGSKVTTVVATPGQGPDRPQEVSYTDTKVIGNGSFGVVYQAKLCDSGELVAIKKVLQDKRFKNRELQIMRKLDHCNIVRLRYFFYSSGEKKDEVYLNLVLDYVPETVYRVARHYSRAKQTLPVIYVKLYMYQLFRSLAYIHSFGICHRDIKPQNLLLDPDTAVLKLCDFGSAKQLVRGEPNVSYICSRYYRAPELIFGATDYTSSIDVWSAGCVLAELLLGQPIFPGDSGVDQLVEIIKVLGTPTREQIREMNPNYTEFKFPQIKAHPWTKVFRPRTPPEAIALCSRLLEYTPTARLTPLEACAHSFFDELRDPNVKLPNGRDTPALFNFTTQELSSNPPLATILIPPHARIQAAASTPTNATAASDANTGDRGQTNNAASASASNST

[5] = target: T3, horse serum BChE (Equus caballus, UniProt P81908); assay: Enzyme kinetics of BChE inhibition; format: biochemical; settings: for BChE inhibition type: determined by the Lineweaver–Burk plot
T3 sequence (P81908 whole entry): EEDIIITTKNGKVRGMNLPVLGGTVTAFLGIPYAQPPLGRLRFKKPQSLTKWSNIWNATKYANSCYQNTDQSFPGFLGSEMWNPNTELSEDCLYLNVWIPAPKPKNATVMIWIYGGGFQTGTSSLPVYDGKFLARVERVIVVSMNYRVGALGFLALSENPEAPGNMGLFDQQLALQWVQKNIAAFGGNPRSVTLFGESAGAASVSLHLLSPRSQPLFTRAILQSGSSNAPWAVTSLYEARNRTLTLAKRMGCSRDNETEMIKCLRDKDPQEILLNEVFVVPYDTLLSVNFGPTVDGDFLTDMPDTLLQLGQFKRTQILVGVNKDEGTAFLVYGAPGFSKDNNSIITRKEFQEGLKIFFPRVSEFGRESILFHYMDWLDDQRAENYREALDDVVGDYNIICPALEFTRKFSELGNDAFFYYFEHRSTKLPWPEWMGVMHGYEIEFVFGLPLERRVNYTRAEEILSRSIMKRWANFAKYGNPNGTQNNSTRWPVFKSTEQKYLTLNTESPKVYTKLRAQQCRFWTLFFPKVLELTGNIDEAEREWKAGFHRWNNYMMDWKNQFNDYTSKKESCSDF
In short: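 Horse serum BChE (0.36 U/mL solution) was preincubated 15 min at RT with the test compound (1.25–10 µM, from 10% DMSO) in sodium phosphate buffer pH 8.0. Reaction started with DTNB plus butyrylthiocholine (0.1, 0.3, 0.6 […]), then 10 min at RT and A412 read. Run in triplicate. Lineweaver–Burk plots gave the inhibition mode; Dixon plots gave Ki.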

[6] = target: T2, human recombinant β-secretase (BACE1); assay: BACE1 enzyme inhibition assay; format: biochemical
[7] = target: Aβ25–35 (Homo sapiens, UniProt P05067); assay: Self-induced Aβ25–35 aggregation inhibition assay; format: biochemical; settings: read-out: inhibition of self-induced Aβ25–35 aggregation
In short: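 Aβ25–35 was lyophilized from HFIP, taken to a 0.4 mM stock in 65% acetonitrile and diluted 2-fold in 69 mM phosphate pH 7.0. Test compound (0.2, 2, 20 µM) or reference inhibitor (10 µM) was added, then 24 h at 4 °C. ThT (25 µM, glycine–NaOH pH 8.5) was added, with 5 min before reading ex 446/em 490 nm. %inhibition = 100 − (Fi/Fc × 100); mean ± SD, n=3.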

[8] = target: T3, horse serum BChE; assay: Cholinesterase enzyme inhibition assay; format: biochemical

T1 sequence (O42275 24-633): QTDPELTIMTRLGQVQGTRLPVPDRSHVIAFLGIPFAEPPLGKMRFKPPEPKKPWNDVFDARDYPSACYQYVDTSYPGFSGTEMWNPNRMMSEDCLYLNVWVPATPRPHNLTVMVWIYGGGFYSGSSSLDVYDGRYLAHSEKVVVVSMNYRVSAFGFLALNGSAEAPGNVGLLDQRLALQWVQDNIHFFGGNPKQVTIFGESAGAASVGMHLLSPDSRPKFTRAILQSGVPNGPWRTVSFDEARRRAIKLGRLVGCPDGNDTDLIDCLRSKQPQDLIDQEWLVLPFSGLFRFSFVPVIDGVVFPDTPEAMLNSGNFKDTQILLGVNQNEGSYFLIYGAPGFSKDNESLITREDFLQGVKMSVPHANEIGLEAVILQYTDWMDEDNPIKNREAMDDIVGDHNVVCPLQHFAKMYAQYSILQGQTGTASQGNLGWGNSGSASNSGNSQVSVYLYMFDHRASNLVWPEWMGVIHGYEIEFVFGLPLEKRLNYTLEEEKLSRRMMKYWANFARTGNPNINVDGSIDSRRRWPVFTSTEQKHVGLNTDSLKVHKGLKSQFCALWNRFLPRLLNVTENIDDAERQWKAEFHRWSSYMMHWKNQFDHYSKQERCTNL

SMILES	IC50 [1] [µM]	Ki [2] [µM]	BACE1 inhibition type [2]	Ki [3] [µM]	AChE inhibition type [3]	IC50 [4] [µM]	Ki [5] [µM]	BChE inhibition type [5]	IC50 [6] [µM]	inhibition at 20 µM [7] [%]	IC50 [8] [µM]	inhibition at 10 µM [7] [%]
OCc1c(Br)c(O)c(O)c(Br)c1Br [Compound 1, 2,3,6-tribromo-4,5-dihydroxybenzyl alcohol]	7.31 ± 0.25	3.1	noncompetitive	0.58	mixed	229 ± 12.1	1.15	competitive	5.16 ± 0.6	66.8	8.95 ± 2.18	–
COCc1c(Br)c(O)c(O)c(Br)c1Br [Compound 2, 2,3,6-tribromo-4,5-dihydroxybenzyl methyl ether]	9.61 ± 0.35	0.7	noncompetitive	0.71	mixed	140 ± 15.1	0.51	competitive	4.79 ± 0.82	56.7	14.4 ± 0.27	–
Oc1c(O)c(Br)c(COCc2c(Br)c(O)c(O)c(Br)c2Br)c(Br)c1Br [Compound 3, bis-(2,3,6-tribromo-4,5-dihydroxybenzyl) ether]	2.66 ± 0.24	1.24	competitive	0.64	mixed	56.5 ± 2.48	0.37	competitive	2.32 ± 0.1	58.5	4.03 ± 0.15	–
COc1ccc2cc3[n+](cc2c1OC)CCc1cc2c(cc1-3)OCO2 [berberine, reference compound]	1.17 ± 0.09	–	–	–	–	–	–	–	–	–	–	–
COc1cc(/C=C/C(=O)CC(=O)/C=C/c2ccc(O)c(OC)c2)ccc1O [curcumin, reference compound]	–	–	–	–	–	–	–	–	–	–	–	52.4
O=c1cc(-c2ccc(O)c(O)c2)oc2cc(O)cc(O)c12 [luteolin, reference compound]	–	–	–	–	–	5.42 ± 0.19	–	–	–	–	–	–
